Assay results from ChEMBL document CHEMBL5046217, “Discovery of New Imidazo[2,1-b]thiazole Derivatives as Potent Pan-RAF Inhibitors with Promising In Vitro and In Vivo Anti-melanoma Activity” (J Med Chem, 2021).

Key:
[1] = target: Serine/threonine-protein kinase B-raf (Homo sapiens, UniProt P15056); test: Inhibition of human wild type BRAF using myelin basic protein as substrate in presence of [gamma-33P]ATP incubated for 40 mins by scintillation counting method
Method in brief: (§1)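 Radiometric kinase assay run at Reaction Biology. Kinase (5−10 mU) in 25 mM Tris pH 7.5, 0.02 mM EGTA, 10 mM magnesium acetate with 0.66 mg/mL myelin basic protein and [γ-33P]ATP at 1 μM ATP. Reaction started with Mg-ATP and run 40 min at room temperature, then stopped with 3% phosphoric acid. Spotted on P30 filtermat, washed, scintillation counted.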

[2] = target: Serine/threonine-protein kinase B-raf (Homo sapiens, UniProt P15056, V600E); test: Inhibition of human BRAF V600E mutant using myelin basic protein as substrate in presence of [gamma-33P]ATP incubated for 40 mins by scintillation counting method; method in brief: as §1
[3] = target: RAF proto-oncogene serine/threonine-protein kinase (Homo sapiens, UniProt P04049); test: Inhibition of human wild type CRAF using myelin basic protein as substrate in presence of [gamma-33P]ATP incubated for 40 mins by scintillation counting method
[4] = target: Tyrosine-protein kinase ABL1 (Homo sapiens, UniProt P00519); test: Inhibition of ABL1 (unknown origin) incubated for 1 hr by qPCR analysis
Chain of Tyrosine-protein kinase ABL1 (P00519 whole entry): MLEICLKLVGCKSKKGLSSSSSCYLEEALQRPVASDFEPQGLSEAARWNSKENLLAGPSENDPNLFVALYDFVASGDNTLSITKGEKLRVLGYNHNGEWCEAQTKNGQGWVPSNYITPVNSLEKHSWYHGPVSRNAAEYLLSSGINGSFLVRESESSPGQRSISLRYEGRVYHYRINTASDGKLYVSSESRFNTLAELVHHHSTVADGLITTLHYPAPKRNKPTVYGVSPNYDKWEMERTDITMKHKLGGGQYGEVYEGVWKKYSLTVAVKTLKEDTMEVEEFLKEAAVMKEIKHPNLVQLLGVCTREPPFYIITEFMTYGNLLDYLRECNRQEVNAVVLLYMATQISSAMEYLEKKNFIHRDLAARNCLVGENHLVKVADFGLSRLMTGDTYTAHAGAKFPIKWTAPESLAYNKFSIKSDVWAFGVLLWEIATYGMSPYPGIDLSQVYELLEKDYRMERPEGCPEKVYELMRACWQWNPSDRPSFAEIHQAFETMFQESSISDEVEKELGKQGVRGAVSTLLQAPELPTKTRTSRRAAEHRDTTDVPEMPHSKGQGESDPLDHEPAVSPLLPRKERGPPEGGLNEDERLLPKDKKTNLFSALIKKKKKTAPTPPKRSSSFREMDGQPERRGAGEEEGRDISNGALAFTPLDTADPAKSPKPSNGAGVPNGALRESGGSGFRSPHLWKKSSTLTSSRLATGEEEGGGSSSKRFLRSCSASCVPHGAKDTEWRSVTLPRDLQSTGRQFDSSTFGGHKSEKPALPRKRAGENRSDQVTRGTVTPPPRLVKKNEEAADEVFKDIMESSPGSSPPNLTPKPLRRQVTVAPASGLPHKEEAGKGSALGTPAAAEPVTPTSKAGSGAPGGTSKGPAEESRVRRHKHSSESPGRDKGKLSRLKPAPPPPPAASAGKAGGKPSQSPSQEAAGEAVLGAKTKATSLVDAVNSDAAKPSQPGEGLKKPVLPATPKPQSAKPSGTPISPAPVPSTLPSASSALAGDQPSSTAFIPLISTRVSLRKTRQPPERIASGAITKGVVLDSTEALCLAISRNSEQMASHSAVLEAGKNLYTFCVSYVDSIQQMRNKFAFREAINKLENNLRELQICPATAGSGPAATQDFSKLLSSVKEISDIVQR

[5] = target: Serine/threonine-protein kinase/endoribonuclease IRE1 (Homo sapiens, UniProt O75460); test: Inhibition of ERN1 (unknown origin) incubated for 1 hr by qPCR analysis
Chain of Serine/threonine-protein kinase/endoribonuclease IRE1 (O75460 whole entry): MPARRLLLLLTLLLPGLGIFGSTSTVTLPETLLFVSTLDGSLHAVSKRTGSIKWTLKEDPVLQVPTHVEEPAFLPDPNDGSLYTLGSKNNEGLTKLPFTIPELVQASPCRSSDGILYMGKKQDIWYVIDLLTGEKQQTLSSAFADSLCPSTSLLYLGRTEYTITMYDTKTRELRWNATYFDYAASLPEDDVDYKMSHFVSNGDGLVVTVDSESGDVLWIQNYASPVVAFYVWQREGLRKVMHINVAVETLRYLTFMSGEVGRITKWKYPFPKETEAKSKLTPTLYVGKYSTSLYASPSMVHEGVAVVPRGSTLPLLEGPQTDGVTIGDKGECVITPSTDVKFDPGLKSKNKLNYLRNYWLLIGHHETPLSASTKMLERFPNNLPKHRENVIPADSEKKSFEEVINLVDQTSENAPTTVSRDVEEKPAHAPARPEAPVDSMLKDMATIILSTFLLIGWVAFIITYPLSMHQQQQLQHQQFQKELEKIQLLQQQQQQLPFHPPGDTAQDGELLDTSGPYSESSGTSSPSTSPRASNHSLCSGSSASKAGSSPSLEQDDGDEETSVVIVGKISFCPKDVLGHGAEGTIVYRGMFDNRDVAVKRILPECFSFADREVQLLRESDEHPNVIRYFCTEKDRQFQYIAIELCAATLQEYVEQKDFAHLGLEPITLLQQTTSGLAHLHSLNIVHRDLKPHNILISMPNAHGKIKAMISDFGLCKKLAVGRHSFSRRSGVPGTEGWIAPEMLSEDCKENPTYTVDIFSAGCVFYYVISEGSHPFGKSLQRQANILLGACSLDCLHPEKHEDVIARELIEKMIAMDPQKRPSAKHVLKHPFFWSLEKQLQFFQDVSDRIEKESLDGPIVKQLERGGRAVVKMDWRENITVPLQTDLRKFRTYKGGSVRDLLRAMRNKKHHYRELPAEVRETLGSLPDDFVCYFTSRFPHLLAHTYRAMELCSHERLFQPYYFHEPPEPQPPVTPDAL
Method in brief: (§2)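 Competition binding assay. Kinases were either T7-phage-tagged (grown in an E. coli BL21-derived host) or expressed in HEK-293 cells and DNA-tagged. […] Bound kinase was eluted with non-biotinylated ligand and quantified by qPCR.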

[6] = target: Fibroblast growth factor receptor 1 (Homo sapiens, UniProt P11362); test: Inhibition of FGFR1 (unknown origin) incubated for 1 hr by qPCR analysis
Chain of Fibroblast growth factor receptor 1 (P11362 whole entry): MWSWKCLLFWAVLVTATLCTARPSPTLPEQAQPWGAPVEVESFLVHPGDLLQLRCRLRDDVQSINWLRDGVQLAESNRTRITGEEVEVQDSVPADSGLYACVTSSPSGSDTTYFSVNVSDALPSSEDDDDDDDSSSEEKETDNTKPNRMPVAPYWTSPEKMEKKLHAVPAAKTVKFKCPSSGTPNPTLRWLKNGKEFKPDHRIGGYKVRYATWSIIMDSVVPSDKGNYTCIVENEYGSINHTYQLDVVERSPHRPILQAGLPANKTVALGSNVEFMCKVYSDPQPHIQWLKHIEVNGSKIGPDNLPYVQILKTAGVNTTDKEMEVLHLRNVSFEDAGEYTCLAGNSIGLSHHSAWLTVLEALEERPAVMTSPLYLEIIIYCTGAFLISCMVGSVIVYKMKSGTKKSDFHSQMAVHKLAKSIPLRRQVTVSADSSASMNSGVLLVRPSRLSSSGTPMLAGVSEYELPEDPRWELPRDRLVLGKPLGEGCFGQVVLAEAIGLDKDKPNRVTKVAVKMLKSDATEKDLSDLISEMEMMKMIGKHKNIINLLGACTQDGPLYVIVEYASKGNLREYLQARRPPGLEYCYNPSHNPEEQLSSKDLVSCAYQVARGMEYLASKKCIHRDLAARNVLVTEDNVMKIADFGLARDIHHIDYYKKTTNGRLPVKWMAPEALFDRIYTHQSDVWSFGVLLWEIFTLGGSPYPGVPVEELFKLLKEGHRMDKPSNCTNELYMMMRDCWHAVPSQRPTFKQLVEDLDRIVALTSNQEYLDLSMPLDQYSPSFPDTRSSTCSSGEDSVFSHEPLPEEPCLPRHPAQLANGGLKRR

[7] = target: T1, Receptor-type tyrosine-protein kinase FLT3 (Homo sapiens, UniProt P36888); test: Inhibition of FLT3 (unknown origin) incubated for 1 hr by qPCR analysis; method in brief: as §2
T1 sequence (P36888 whole entry): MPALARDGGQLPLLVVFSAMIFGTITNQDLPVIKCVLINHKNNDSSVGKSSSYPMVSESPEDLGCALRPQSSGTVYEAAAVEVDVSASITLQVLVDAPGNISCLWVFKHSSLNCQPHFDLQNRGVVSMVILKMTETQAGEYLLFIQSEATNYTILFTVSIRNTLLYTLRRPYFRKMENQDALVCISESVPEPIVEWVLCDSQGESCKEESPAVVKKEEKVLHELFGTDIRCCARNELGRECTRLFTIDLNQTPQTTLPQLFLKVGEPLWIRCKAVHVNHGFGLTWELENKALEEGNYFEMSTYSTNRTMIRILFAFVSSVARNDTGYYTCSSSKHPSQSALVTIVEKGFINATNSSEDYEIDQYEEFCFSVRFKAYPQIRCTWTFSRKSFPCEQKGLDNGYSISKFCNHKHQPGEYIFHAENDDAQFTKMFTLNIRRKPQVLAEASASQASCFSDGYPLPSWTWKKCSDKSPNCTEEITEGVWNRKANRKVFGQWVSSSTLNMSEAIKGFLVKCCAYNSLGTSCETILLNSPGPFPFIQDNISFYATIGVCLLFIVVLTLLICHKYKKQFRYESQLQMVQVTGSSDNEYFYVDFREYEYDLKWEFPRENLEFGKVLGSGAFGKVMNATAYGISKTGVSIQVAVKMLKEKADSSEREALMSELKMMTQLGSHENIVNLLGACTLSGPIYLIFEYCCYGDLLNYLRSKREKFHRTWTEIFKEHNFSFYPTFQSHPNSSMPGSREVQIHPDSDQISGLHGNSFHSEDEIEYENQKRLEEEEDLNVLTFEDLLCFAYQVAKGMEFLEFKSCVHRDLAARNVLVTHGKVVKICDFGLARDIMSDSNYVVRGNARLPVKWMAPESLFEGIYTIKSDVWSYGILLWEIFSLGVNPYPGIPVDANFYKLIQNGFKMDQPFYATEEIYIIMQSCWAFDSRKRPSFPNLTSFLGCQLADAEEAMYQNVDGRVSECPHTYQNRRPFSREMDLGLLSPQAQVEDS

[8] = target: Homeodomain-interacting protein kinase 1 (Homo sapiens, UniProt Q86Z02); test: Inhibition of HIPK1 (unknown origin) incubated for 1 hr by qPCR analysis; method in brief: as §2
[9] = target: Mitogen-activated protein kinase 8 (Homo sapiens, UniProt P45983); test: Inhibition of MAPK8 (unknown origin) incubated for 1 hr by qPCR analysis; method in brief: as §2
Chain of Mitogen-activated protein kinase 8 (P45983 whole entry): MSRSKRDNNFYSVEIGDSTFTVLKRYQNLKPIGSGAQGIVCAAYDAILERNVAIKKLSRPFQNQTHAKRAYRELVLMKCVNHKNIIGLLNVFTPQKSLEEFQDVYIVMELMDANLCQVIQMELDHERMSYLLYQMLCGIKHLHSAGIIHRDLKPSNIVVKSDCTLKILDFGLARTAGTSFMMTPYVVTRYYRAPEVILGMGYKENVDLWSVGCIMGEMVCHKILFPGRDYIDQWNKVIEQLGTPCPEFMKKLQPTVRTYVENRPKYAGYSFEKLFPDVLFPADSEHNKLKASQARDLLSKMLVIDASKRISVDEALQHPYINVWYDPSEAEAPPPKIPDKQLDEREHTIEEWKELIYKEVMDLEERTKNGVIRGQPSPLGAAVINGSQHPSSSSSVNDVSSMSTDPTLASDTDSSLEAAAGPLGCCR

[10] = target: Mitogen-activated protein kinase 11 (Homo sapiens, UniProt Q15759); test: Inhibition of MAPK11 (unknown origin) incubated for 1 hr by qPCR analysis; method in brief: as §2
Chain of Mitogen-activated protein kinase 11 (Q15759 whole entry): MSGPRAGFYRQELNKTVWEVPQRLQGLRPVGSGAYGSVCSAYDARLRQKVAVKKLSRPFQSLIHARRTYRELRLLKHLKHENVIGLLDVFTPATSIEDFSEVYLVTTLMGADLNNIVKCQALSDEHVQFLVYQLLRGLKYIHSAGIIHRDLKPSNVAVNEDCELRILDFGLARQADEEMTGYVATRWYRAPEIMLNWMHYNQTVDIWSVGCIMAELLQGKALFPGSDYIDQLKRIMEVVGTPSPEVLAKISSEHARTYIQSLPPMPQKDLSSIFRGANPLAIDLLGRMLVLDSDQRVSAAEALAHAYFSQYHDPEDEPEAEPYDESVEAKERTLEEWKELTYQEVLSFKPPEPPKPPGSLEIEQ

[11] = target: Mitogen-activated protein kinase 14 (Homo sapiens, UniProt Q16539); test: Inhibition of MAPK14 (unknown origin) incubated for 1 hr by qPCR analysis; method in brief: as §2
Chain of Mitogen-activated protein kinase 14 (Q16539 whole entry): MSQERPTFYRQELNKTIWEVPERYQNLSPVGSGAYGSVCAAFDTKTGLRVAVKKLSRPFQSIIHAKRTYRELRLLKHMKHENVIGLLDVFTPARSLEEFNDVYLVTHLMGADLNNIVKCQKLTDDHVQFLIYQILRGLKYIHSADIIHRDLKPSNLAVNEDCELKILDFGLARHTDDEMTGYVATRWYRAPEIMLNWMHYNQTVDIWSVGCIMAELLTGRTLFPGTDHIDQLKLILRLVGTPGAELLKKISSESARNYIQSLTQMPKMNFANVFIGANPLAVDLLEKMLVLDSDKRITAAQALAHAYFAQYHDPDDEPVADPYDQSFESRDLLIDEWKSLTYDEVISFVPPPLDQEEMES

[12] = target: Mitogen-activated protein kinase kinase kinase 20 (Homo sapiens, UniProt Q9NYL2); test: Inhibition of ZAK (unknown origin) incubated for 1 hr by qPCR analysis; method in brief: as §2
[13] = Acute toxicity in Hsd:athymic nude-Foxn1nu mouse at 50 to 250 mg/kg; assay type: organism-based; conditions: in vivo, dose 50-250 mg/kg
Method in brief: (§3)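 Male Hsd:Athymic Nude-Foxn1nu mice received the compound by injection at five single doses (50, 100, 250, 500 and 1000 mg/kg), with seven animals per dose group.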

[14] = Acute toxicity in Hsd:athymic nude-Foxn1nu mouse assessed as animal mortality at 500 to 1000 mg/kg; assay type: organism-based; conditions: in vivo, dose 500-1000 mg/kg; method in brief: as §3
[15] = Tmax in Sprague-Dawley rat at 5 mg/kg, po by LC-MS/MS analysis; assay type: ADME, organism-based; conditions: in vivo
Method in brief: (§4)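 Male SD rats, 7−8 weeks, 250−300 g, three per group, dosed 5 mg/kg IV or PO. Vehicle was 5% DMSO/40% PEG400/55% water. Rats fasted 16 h before oral dosing. Samples taken every 30 min and measured by LC/MS/MS with carbamazepine as internal standard. Parameters from non-compartmental analysis of plasma concentration–time profiles.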

[16] = Cmax in Sprague-Dawley rat at 5 mg/kg, po by LC-MS/MS analysis; assay type: ADME, organism-based; design: route oral, dose 5 mg/kg; conditions: in vivo
Method in brief: (§5)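 Male SD rats (7–8 weeks, 250–300 g), three per group, were dosed at 5 mg/kg i.v. or p.o. in 5% DMSO/40% PEG400/55% water. Rats were fasted 16 h before oral dosing. Serum was sampled every 30 min and measured by LC/MS/MS with carbamazepine as internal standard. Parameters came from non-compartmental analysis.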

[17] = Half life in Sprague-Dawley rat at 5 mg/kg, iv by LC-MS/MS analysis; assay type: ADME, organism-based; conditions: in vivo; method in brief: as §5
[18] = Half life in Sprague-Dawley rat at 5 mg/kg, po by LC-MS/MS analysis; assay type: ADME, organism-based; conditions: in vivo; method in brief: as §5
[19] = Clearance in Sprague-Dawley rat at 5 mg/kg, iv by LC-MS/MS analysis; assay type: ADME, organism-based; conditions: in vivo; method in brief: as §5
[20] = Volume of distribution in Sprague-Dawley rat at 5 mg/kg, iv by LC-MS/MS analysis; assay type: ADME, organism-based; conditions: in vivo; method in brief: as §4
[21] = Oral bioavailability in Sprague-Dawley rat at 5 mg/kg by LC-MS/MS analysis; assay type: ADME, organism-based; conditions: in vivo; method in brief: as §4
[22] = Apparent permeability across apical to basolateral side in human Caco-2 cells at 5 uM measured every 15 mins for 1 hr by LC-MS/MS analysis; assay type: ADME, cell-based
[23] = Apparent permeability across basolateral to apical side in human Caco-2 cells at 5 uM measured every 15 mins for 1 hr by LC-MS/MS analysis; assay type: ADME, cell-based
[24] = Stability in human plasma assessed as parent compound remaining at 10 uM measured after 30 mins by LC-MS analysis; assay type: ADME, cell-free; conditions: read-out: Stability
Method in brief: (§6)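 About 10 μM compound shaken in human or rat plasma at 37 °C for 30 and 120 min. Acetonitrile added, samples centrifuged at 4 °C, and remaining parent in the supernatant quantified by LC−MS. Procaine and diltiazem run as references.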

[25] = Stability in human plasma assessed as parent compound remaining at 10 uM measured after 120 mins by LC-MS analysis; assay type: ADME, cell-free; conditions: read-out: Stability; method in brief: as §6
[26] = Stability in rat plasma assessed as parent compound remaining at 10 uM measured after 30 mins by LC-MS analysis; assay type: ADME, cell-free; conditions: read-out: Stability; method in brief: as §6
[27] = Stability in rat plasma assessed as parent compound remaining at 10 uM measured after 120 mins by LC-MS analysis; assay type: ADME, cell-free; conditions: read-out: Stability; method in brief: as §6

Chain of Serine/threonine-protein kinase B-raf (Homo sapiens, UniProt P15056) (P15056 whole entry): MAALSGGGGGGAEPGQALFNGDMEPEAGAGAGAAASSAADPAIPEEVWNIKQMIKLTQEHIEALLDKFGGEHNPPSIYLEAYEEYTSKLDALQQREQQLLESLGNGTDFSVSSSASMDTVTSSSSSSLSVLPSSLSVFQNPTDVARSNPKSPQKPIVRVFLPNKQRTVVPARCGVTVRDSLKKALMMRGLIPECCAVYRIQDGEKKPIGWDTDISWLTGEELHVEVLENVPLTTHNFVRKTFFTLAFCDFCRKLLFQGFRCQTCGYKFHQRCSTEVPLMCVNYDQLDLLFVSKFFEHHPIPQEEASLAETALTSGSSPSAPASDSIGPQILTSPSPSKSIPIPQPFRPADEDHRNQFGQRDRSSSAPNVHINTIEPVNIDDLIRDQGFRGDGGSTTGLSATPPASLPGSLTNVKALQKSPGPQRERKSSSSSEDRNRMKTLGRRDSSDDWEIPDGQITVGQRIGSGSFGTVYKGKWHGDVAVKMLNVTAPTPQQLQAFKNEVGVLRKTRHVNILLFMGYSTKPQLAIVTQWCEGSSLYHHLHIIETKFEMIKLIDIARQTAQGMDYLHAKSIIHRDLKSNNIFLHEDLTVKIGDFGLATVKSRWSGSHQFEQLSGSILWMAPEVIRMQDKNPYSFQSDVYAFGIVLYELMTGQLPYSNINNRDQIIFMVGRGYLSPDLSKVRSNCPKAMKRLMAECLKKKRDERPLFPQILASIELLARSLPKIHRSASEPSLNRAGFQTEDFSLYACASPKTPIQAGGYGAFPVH

## CN1CCN(CCNc2nccc(-c3c(-c4cccc(O)c4)nc4sccn34)n2)S1(=O)=O
[1]
  IC50: 2 nM
[2]
  IC50: 0.07 nM
[3]
  IC50: 1.12 nM
[4]
  IC50: 12400 nM
[5]
  IC50: 11300 nM
[6]
  IC50: 13500 nM
[7]
  IC50: 1510 nM
[8]
  IC50: 3780 nM
[9]
  IC50: 910 nM
[10]
  IC50: 820 nM
[11]
  IC50: 1020 nM
[12]
  IC50: 9010 nM
[13]
  Activity: Non-Toxic
[14]
  Activity: Toxic
[15]
  Tmax: 2.08 h
[16]
  Cmax: 0.0969 µg/mL
[17]
  half-life: 1.72 h
[18]
  half-life: 3.35 h
[19]
  clearance: 0.124 L/h/kg
[20]
  Vd: 0.578 L/kg
[21]
  bioavailability: 6.59%
[22]
  Papp A→B at 1 h, 5 µM: 142 nm/s
[23]
  Papp B→A at 1 h, 5 µM: 218 nm/s
[24]
  remaining at 0.5 h, 10 µM: 97.2%
[25]
  remaining at 2 h, 10 µM: 95.4%
[26]
  remaining at 0.5 h, 10 µM: 90.6%
[27]
  remaining at 2 h, 10 µM: 76.6%
